Data taken from paper PMC7114156 (Antiviral Research, 2009).

Key:
episomal HPV-16 DNA = assay: Hybrid capture assay for HPV16 DNA in W12-20850 cells; type: cell-based; settings: read-out: EC50, reduction of HPV DNA; W12 cells; data not shown
Summary of the method: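 W12-20850 cells seeded at 7.5 × 10^3/well onto compound (100 to 0.001 μM), 4 days at 37 °C, 5% CO2. MTS growth read, then same cells lysed in 0.2N NaOH/1% Igepal. Episomal HPV-16 DNA measured by hybrid capture: 90 °C 6.5 min, 42 °C overnight, anti-digoxigenin HRP, chemiluminescence. HPV DNA/MTS ratio expressed as % of untreated control. Fit to modified Hill equation.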

IM9 cells [1] = assay: Growth of IM9 cell line; type: cell-based, human; settings: read-out: EC50, growth of IM9 cells; data not shown
adenovirus type 5 = assay: Adenovirus assay: adenovirus-5 replication in HFF cells, viral DNA by qPCR; type: cell-based; settings: read-out: EC50, adenovirus replication; data not shown
W12-20850 cells = assay: Growth of W12-20850 cells, MTS; type: cell-based, human; settings: read-out: EC50, inhibition of growth of W12 cells; data not shown
Summary of the method: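 For the time course, test compound was added at time zero to cells growing in 96-well plates. Growth was followed as rate of MTS reduction over 3 days from day zero, with untreated controls alongside.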

IM9 cells [2] = assay: Apoptosis assay; type: cell-based, human; settings: IM9, 20 h exposure
Summary of the method: (§1)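 Apoptosis read as cytoplasmic histone-associated DNA fragments with a Cell Death Detection ELISA kit. Exposure was 20 h for IM9 and MT4 and 40 h for W12 and U937. A405 was read kinetically at 30 °C, and the rate per hour came from linear regression of the linear portion. A Fas-activating antibody was the positive control.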

MT4 cells [3] = assay: Apoptosis assay; type: cell-based, human; settings: MT4, 20 h exposure
Summary of the method: as §1

U937 cells = assay: Apoptosis assay; type: cell-based, human; settings: U937, 40 h exposure
Summary of the method: as §1

MT4 cells [4] = assay: Growth of MT4 cell line; type: cell-based, human; settings: read-out: EC50, growth of MT4 cells; data not shown
W12 cells = assay: Apoptosis assay; type: cell-based, human; settings: W12, 40 h exposure
Summary of the method: as §1

In the case of `O=C(N[C@H]1CCCc2c1[nH]c1ccc(Cl)cc21)c1ccccn1` [GSK984], the EC50 (episomal HPV-16 DNA) is reported as 6.9 ± 0.68 µM, the EC50 (IM9 cells [1]) is reported as 13 µM and the EC50 (adenovirus type 5) is reported as greater than 10 µM. For the same compound, the EC50 (W12-20850 cells) was 17 ± 3.6 µM, the Apoptosis (IM9 cells [2]) was “did not induce apoptosis” and the Apoptosis (MT4 cells [3]) was “did not induce apoptosis”. For the same compound, the Apoptosis (U937 cells) was “did not induce apoptosis”, the EC50 (MT4 cells [4]) was 35 µM and the Apoptosis (W12 cells) was “did not induce apoptosis”.
